Legend:
NCI-H460 = assay: Cytotoxicity against human NCI-H460 cells assessed as reduction in cell viability after 72 hrs by MTT assay; conditions: NCI-H460, 72 h
PC-3 = assay: Cytotoxicity against human PC3 cells assessed as reduction in cell viability after 72 hrs by MTT assay; assay type: functional, cell-based; conditions: PC-3, 72 h
How it was run: (§1)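 MTT viability assay. Cancer lines grown in RPMI 1640 and L929 fibroblasts in DMEM, each with 10% FBS, 2 mM glutamine, penicillin/streptomycin, 37 °C, 5% CO2. PBMC were taken from healthy donors by density-gradient centrifugation, kept in RPMI with 20% FBS and stimulated with 2% phytohemagglutinin. Cells were exposed 72 h (0.01–27.32 µM). MTT 0.5 mg/mL for 3 h, absorbance read at 550 nm. IC50 with 95% CI from nonlinear regression; triplicate, ≥3 independent experiments.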

SF-295 = assay: Cytotoxicity against human SF295 cells assessed as reduction in cell viability after 72 hrs by MTT assay; conditions: SF-295, 72 h
L929 = assay: Cytotoxicity against mouse L929 cells assessed as reduction in cell viability after 72 hrs by MTT assay; assay type: cell-based; conditions: L929, 72 h; how it was run: as §1
PBMC = assay: Cytotoxicity against human PBMC cells assessed as reduction in cell viability after 72 hrs by MTT assay
HL-60 = assay: Cytotoxicity against human HL60 cells assessed as reduction in cell viability after 72 hrs by MTT assay; assay type: functional, cell-based; conditions: HL-60, 72 h; how it was run: as §1
HCT-116 [1] = assay: Cytotoxicity against human HCT116 cells assessed as reduction in cell viability after 72 hrs by MTT assay; assay type: functional, cell-based; conditions: HCT-116, 72 h; how it was run: as §1
[2] = Selectivity index, ratio of IC50 for human PBMC cells to IC50 for human NCI-H460 cells; assay type: toxicity; conditions: PBMC cells versus NCI-H460 cells
Jurkat = assay: Cytotoxicity against human Jurkat cell viability after 72 hrs by MTT assay
OVCAR-8 = assay: Cytotoxicity against human OVCAR8 cells assessed as reduction in cell viability after 72 hrs by MTT assay; conditions: OVCAR-8, 72 h
MX1 = assay: Cytotoxicity against human MX1 cells assessed as reduction in cell viability after 72 hrs by MTT assay; conditions: MX1, 72 h
HCT-116 [3] = assay: Induction of DNA damage in human HCT116 cells assessed as DNA damage index at 5 uM after 24 hrs by ethidium bromide staing based flurescence microscopic analysis (8.3 +/- 0.88); assay type: functional
HCT-116 [4] = assay: Induction of DNA damage in human HCT116 cells assessed as DNA damage index at 10 uM after 24 hrs by ethidium bromide staing based flurescence microscopic analysis (8.3 +/- 0.88); assay type: functional
HCT-116 [5] = assay: Induction in oxidative stress in human HCT116 cells assessed as nitrite level at 5 uM after 24 hrs by Griess reagent based assay; assay type: functional
How it was run: (§2)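 HCT-116 cells were treated 24 h. Culture supernatant was mixed 1:1 with Griess reagent (sulfanilamide/N-(1-naphthyl)ethylenediamine in H3PO4) for 10 min at room temperature, and absorbance read at 560 nm. Nitrate/nitrite was quantified against a NaNO2 standard curve (0.75–100 µM). Vehicle was the negative control and H2O2 10 µM the positive control; three independent experiments, mean ± S.E.M.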

HCT-116 [6] = assay: Induction in oxidative stress in human HCT116 cells assessed as increase in nitrite level after 24 hrs by Griess reagent based assay; assay type: functional, cell-based; how it was run: as §2
HCT-116 [7] = assay: Induction in oxidative stress in human HCT116 cells assessed as nitrite level at 10 uM after 24 hrs by Griess reagent based assay; assay type: functional; how it was run: as §2

Row | Structure (SMILES) | IC50 (NCI-H460) | IC50 (PC-3) | IC50 (SF-295) | IC50 (L929) | IC50 (PBMC) | IC50 (HL-60) | IC50 (HCT-116 [1]) | selectivity ratio [2] | IC50 (Jurkat) | IC50 (OVCAR-8) | IC50 (MX1) | Activity_index (HCT-116 [3]) | Activity_index (HCT-116 [4]) | Activity (HCT-116 [5]) | Activity (HCT-116 [6]) | Activity (HCT-116 [7])
1 | COc1ccc(-n2cc(-c3ccc(Cl)cc3)c3c2C(=O)c2ccccc2C3=O)cc1 | 3.81 µM | 8.66 µM | 4.28 µM | > 12.1 µM | > 12.1 µM | 3.15 µM | 8.88 µM | > 3.1 | – | – | – | – | – | – | – | –
2 | O=C1c2ccccc2C(=O)c2c(-c3ccccc3[N+](=O)[O-])coc21 | 2.53 µM | 1.59 µM | 2.94 µM | > 15.7 µM | > 15.7 µM | 1.66 µM | 1.28 µM | – | 1.47 µM | 2.25 µM | 2.85 µM | – | – | – | – | –
3 | O=C1c2ccccc2C(=O)c2c(-c3cccc4ccccc34)coc21 | 3.79 µM | 1.82 µM | 4.44 µM | 13 µM | > 15.4 µM | 2.37 µM | 6.17 µM | – | 2.09 µM | 3.88 µM | 3.3 µM | – | – | – | – | –
4 | O=C1c2ccccc2C(=O)c2c(-c3cccc4c3OCO4)coc21 | 3.61 µM | 2.54 µM | 3.71 µM | > 15.7 µM | > 15.7 µM | 2.23 µM | 2.76 µM | – | 2.04 µM | 3.08 µM | 2.92 µM | 42.88 | 82.77 | 5.33 µM | Dose-dependent effect | 8.33 µM
5 | O=C1c2ccccc2C(=O)c2c(-c3cccs3)coc21 | 5.67 µM | 4.85 µM | 4.96 µM | > 17.9 µM | > 17.9 µM | 3.28 µM | 5.17 µM | – | 4.21 µM | 5.39 µM | 4.92 µM | – | – | – | – | –
6 | COc1ccc(-c2coc3c2C(=O)c2ccccc2C3=O)cc1 | 6.34 µM | 4.96 µM | 4.99 µM | > 16.4 µM | > 16.4 µM | 4.31 µM | 5.78 µM | – | 3.81 µM | 6.01 µM | 5.59 µM | – | – | – | – | –
7 | COc1ccc(-c2coc3c2C(=O)c2ccccc2C3=O)cc1OC | 4.07 µM | 3.89 µM | 3.74 µM | > 15 µM | > 15 µM | 3.41 µM | 5.2 µM | – | 3.71 µM | 4.69 µM | 5.05 µM | – | – | – | – | –

From ChEMBL document CHEMBL4152217, “Quinonoid compounds via reactions of lawsone and 2-aminonaphthoquinone with α-bromonitroalkenes and nitroallylic acetates: Structural diversity by C-ring modification and cytotoxic evaluation against cancer cells” (Eur J Med Chem, 2018)
